Positions of bridges follow the written chain, without caps; N, C: chain ends. Residues, ends and D or L forms follow the SMILES beside them. Chains are numbered I, II in the order given.
Tests used:
Mus musculus = assay: Metabolic stability in Swiss mouse at 2 to 5 MBq, iv administered as [99m]technetium-radiolabeled peptide by scintigraphic imaging; assay type: ADME, organism-based; conditions: in vivo
Summary of the method: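 After intravenous injection of 99mTc-labelled peptide (2 to 5 MBq) into thigh-infected mice, scintigraphic imaging follows clearance from the circulation. The value is the biological half-life in minutes, mean ± SD.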

[1] = Biodistribution in Swiss mouse urinary bladder at 2 to 5 MBq, iv administered as [99m]technetium-radiolabeled peptide by scintigraphic imaging; assay type: ADME, organism-based; conditions: in vivo
Summary of the method: (§1)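 Mice carry a thigh-muscle infection from 0.1 ml saline containing 0.5 to 2.0 × 10^7 CFU S. aureus. Peptides labelled with 99mTc (2 to 5 MBq) are injected intravenously and tracked by scintigraphic imaging. Radioactivity in bladder, kidneys, spleen, liver and infected muscle is given as % of injected dose, mean ± SD.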

Liver = assay: Biodistribution in Swiss mouse liver at 2 to 5 MBq, iv administered as [99m]technetium-radiolabeled peptide by scintigraphic imaging; assay type: ADME, organism-based; conditions: in vivo; summary of the method: as §1
Staphylococcus aureus [2] = assay: Bactericidal activity against multidrug-resistant Staphylococcus aureus 2141 isolate after 2 hrs; assay type: functional
Summary of the method: (§2)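 1 × 10^6/ml bacteria in phosphate buffer with 1% (wt/vol) tryptic soybean broth exposed to various peptide amounts, 2 h at 37°C. Viable counts on DST plates. LC50 = concentration (μM) cutting viable bacteria by 50% versus no-peptide incubations. Means from at least three independent experiments.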

Staphylococcus aureus [3] = assay: Bactericidal activity against Staphylococcus aureus ATCC 25923 after 2 hrs; assay type: functional; conditions: ATCC 25923, 2 h; summary of the method: as §2
[4] = Ratio of drug level in infected thigh muscle to contralateral noninfected thigh muscle in Staphylococcus aureus […] infected Swiss mouse administered as [99m]technetium-radiolabeled peptide; assay type: ADME, tissue-based; conditions: in vivo
Summary of the method: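 Thighs are infected with 0.5 to 2.0 × 10^7 CFU S. aureus in 0.1 ml saline, and 99mTc-labelled peptide is given intravenously. Scintigraphic imaging compares radioactivity in the infected thigh muscle (target) with the contralateral noninfected thigh muscle (nontarget). The T/NT ratio is determined at several intervals after injection.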

[5] = Ratio of drug level in infected thigh muscle to contralateral noninfected thigh muscle in multidrug-resistant Staphylococcus aureus 2141 infected Swiss mouse administered as [99m]technetium-radiolabeled peptide; assay type: ADME, tissue-based; conditions: in vivo
Summary of the method: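 99mTc-labelled peptides (2 to 5 MBq) injected intravenously into infected mice. Scintigraphic imaging at intervals. Ratio = accumulation in infected thigh muscle (target) over contralateral noninfected thigh muscle (nontarget).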

Staphylococcus aureus [6] = assay: Bactericidal activity against multidrug-resistant Staphylococcus aureus 2141 isolate infected iv dosed Swiss mouse assessed per gram of infected soft tissue after 24 hrs; assay type: functional
Summary of the method: (§3)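 Mice infected with 0.1 ml saline containing 0.5 to 2.0 × 10^7 CFU. After 18 h, various peptide amounts given intravenously. Mice kept another 24 h, then sacrificed and viable bacteria counted. LC50 = μmol/g infected tissue cutting viable counts by 50% versus untreated mice. Means from at least three animals per peptide concentration.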

Spleen = assay: Biodistribution in Swiss mouse spleen at 2 to 5 MBq, iv administered as [99m]technetium-radiolabeled peptide by scintigraphic imaging; assay type: ADME, organism-based; conditions: in vivo; summary of the method: as §1
Kidney = assay: Biodistribution in Swiss mouse kidney at 2 to 5 MBq, iv administered as [99m]technetium-radiolabeled peptide by scintigraphic imaging; assay type: ADME, organism-based; conditions: in vivo; summary of the method: as §1
[7] = Biodistribution in Staphylococcus aureus infected Swiss mouse thigh muscle at 2 to 5 MBq, iv administered as [99m]technetium-radiolabeled peptide by scintigraphic imaging; assay type: ADME, organism-based, Muscle tissue; conditions: in vivo; summary of the method: as §1
Staphylococcus aureus [8] = assay: Bactericidal activity against Staphylococcus aureus ATCC 25923 infected iv dosed Swiss mouse assessed per gram of infected soft tissue after 24 hrs; assay type: functional; summary of the method: as §3

Structure (SMILES)	t1/2 (Mus musculus) [min]	Drug uptake [1] [%ID]	Drug uptake (Liver) [%ID]	LC50 (Staphylococcus aureus [2]) [µM]	LC50 (Staphylococcus aureus [3]) [µM]	Ratio [4]	Ratio [5]	LC50 (Staphylococcus aureus [6]) [µmol/g]	Drug uptake (Spleen) [%ID]	Drug uptake (Kidney) [%ID]	Drug uptake [7] [%ID]	LC50 (Staphylococcus aureus [8]) [µmol/g]
N=C(N)NCCC[C@H](NC(=O)[C@H](Cc1cnc[nH]1)NC(=O)[C@H](CO)NC(=O)[C@H](Cc1cnc[nH]1)NC(=O)[C@H](Cc1cnc[nH]1)NC(=O)[C@H](CCCCN)NC(=O)[C@H](CCC(=O)O)NC(=O)[C@H](Cc1cnc[nH]1)NC(=O)[C@H](Cc1ccccc1)NC(=O)[C@H](CCCCN)NC(=O)[C@H](CCCNC(=N)N)NC(=O)[C@@H](N)CCCCN)C(=O)NCC(=O)N[C@@H](Cc1ccc(O)cc1)C(=O)NCCCC[C@H](NC(=O)[C@H](Cc1ccc(O)cc1)NC(=O)CNC(=O)[C@H](CCCNC(=N)N)NC(=O)[C@H](Cc1cnc[nH]1)NC(=O)[C@H](CO)NC(=O)[C@H](Cc1cnc[nH]1)NC(=O)[C@H](Cc1cnc[nH]1)NC(=O)[C@H](CCCCN)NC(=O)[C@H](CCC(=O)O)NC(=O)[C@H](Cc1cnc[nH]1)NC(=O)[C@H](Cc1ccccc1)NC(=O)[C@H](CCCCN)NC(=O)[C@H](CCCNC(=N)N)NC(=O)[C@@H](N)CCCCN)C(N)=O (I: H-KRKFHEKHHSHRGYK-NH2 / II: H-KRKFHEKHHSHRGY; amide I:15-II:C)	8.6	26.8	9	8.2	8.4	4.4	1.8	2	3.2	10.5	0.5	1.5
N=C(N)NCCC[C@H](NC(=O)[C@H](Cc1cnc[nH]1)NC(=O)[C@H](CO)NC(=O)[C@H](Cc1cnc[nH]1)NC(=O)[C@H](Cc1cnc[nH]1)NC(=O)[C@H](CCCCN)NC(=O)[C@H](CCC(=O)O)NC(=O)[C@H](Cc1cnc[nH]1)NC(=O)[C@H](Cc1ccccc1)NC(=O)[C@H](CCCCN)NC(=O)[C@H](CCCNC(=N)N)NC(=O)[C@@H](N)CCCCN)C(=O)NCC(=O)N[C@@H](Cc1ccc(O)cc1)C(=O)O (H-KRKFHEKHHSHRGY-OH)	17.7	30.7	9.4	112	35	3.5	1.8	1	2.1	21	0.4	2
